This is a sample that favours compounds with a hit; in the whole collection about 2.3% have one here.
SKN-1 block: blocks SKN-1 activity in C. elegans | AID 624304 | inhibition, % at 21.8 µM | actives 0.49% (n = 360,000) | C. elegans VP596 Pgst-4::GFP/RFP ratio, acrylamide-induced, 24 h;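 active = interference check ratio from 0.5 to 1.5 plus GFP to RFP signal ratio inhibition reaching or exceeding a fixed threshold, cut at about 30% in these data, passing the limit was not always enough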
Rpn11 block: blocks the human proteasome subunit Rpn11 | O00487 | human 26S proteasome, Ub4-pepOG fluorescence polarization; 20S core pre-blocked with epoxomicin | actives 0.59% (n = 360,000) | inhibition, % at 20 µM | AID 588493;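 active = inhibition at 20 µM, scaled to each plate's controls, above about 33%, limit read from the data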
MT1-MMP act inh: blocks activation of human MT1-MMP; GFP/RFP ratio change, % at 20 µM; actives 0.061% (n = 360,000); HT1080 RFP-PRO-GFP cells, GFP/RFP ratio fluorescence, overnight; percent of plate control window, DMSO zero;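 active = GFP/RFP ratio change of at least 30% with cell ATP level not reduced by more than half and red fluorescence within 50% of control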
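system = RFP-PRO-GFP reporter HT1080 cells | dosing = 20 µM single dose, 1% DMSO | timing = overnight cell settling, then overnight compound exposure, 37 °C, 5% CO2 | read-out basis = GFP/RFP fluorescence ratio | controls = DMSO and RFP-L50D-GFP cell wells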
DNMT1 inh: blocks human DNA methyltransferase DNMT1; actives 0.83% (n = 360,000); DNMT1 molecular beacon, Hinp1I cleavage, fluorescence; inhibition (reported as % activation of signal), % at 10 µM; in the data active = inhibition above about 50%
SUMO1-SIM PPI: modulators of human SUMO1-mediated protein-protein interactions. P63165. SUMO1 binding to a labelled peptide, TR-FRET, 1 h. inhibition, % at 20 µM. actives 0.33% (n = 360,000). AID 602429; in the data active = inhibition above about 37%
Target sequence (P63165 whole entry, looked up): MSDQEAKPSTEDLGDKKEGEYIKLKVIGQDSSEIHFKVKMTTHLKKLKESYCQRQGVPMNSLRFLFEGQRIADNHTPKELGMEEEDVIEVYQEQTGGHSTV
CSN deneddyl inh: blocks human CSN-mediated cullin deneddylation; Q92905; Purified CSN, SCF-Nedd8-OG deneddylation, fluorescence polarization; inhibition, % at 12.5 µM; actives 0.38% (n = 360,000);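 active = pattern-corrected inhibition above about 35%, with an unprinted fluorescence ratio check between 0.5 and 1.5, limit read from the data, passing the limit was not always enough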
Target sequence (Q92905 whole entry, looked up, one chain of several): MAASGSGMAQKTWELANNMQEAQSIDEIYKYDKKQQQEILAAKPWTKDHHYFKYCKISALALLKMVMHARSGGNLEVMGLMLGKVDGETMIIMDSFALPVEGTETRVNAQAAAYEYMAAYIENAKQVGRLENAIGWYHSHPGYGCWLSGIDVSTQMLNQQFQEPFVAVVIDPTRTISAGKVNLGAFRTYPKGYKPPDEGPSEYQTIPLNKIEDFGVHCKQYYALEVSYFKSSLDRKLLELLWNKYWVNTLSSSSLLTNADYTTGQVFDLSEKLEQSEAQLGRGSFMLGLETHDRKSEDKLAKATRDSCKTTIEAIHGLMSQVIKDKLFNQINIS
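Test system: Human Csn5 produced in HEK293T cells | Compound: 12.5 µM single point | Times: 90 min, room temperature | Signal: Fluorescence polarization readout | Read-out basis: % inhibition of substrate cleavage by Csn5 | Controls: no-enzyme wells high, enzyme-with-substrate wells low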
Hits are given with their value; i = inactive; nt = not tested or not shown; + = active, no number.

SMILES | SKN-1 block | Rpn11 block | MT1-MMP act inh | DNMT1 inh | SUMO1-SIM PPI | CSN deneddyl inh
Cc1ccc(NC(=O)C2(C)CCN2C(=O)Cc2ccccc2)cc1C (stereo unspecified) | i | i | i | i | i | i
COc1ccc([C@H]2CN(c3ccc(OC)cc3)C(=O)[C@@H]2CC(=O)Nc2ccccc2)cc1 | i | i | i | i | i | i
CC(C)OC(=O)CN1CCN(C2c3ccccc3-c3ccccc32)CC1 | 38 | i | i | i | i | i
N#C/C(=C/c1ccc(N2CCCCCC2)o1)c1cccc(F)c1 | i | nt | i | i | i | i
O=C(/C=C/Nc1ccc(Br)cc1F)c1ccco1 | 76 | i | i | i | i | i
Cc1cc(C)c(S(=O)(=O)/N=C2/C=C(SCC(=O)O)C(=O)c3ccccc32)cc1C | i | i | i | i | 84 | i
COc1ccc(C2=NOC(Cn3nc(-c4ccccc4)cc3C(=O)NCc3ccc(C)cc3)C2)cc1 (stereo unspecified) | i | i | i | i | i | 35
c1ccc(Cn2c(Cn3c(-c4cnccn4)nc4ccccc43)nc3ccccc32)cc1 | i | nt | i | nt | i | i
O=C(CCl)Nc1ccc(-c2ccccc2)cc1 | i | i | i | i | 56 | i
Cc1ccc(NC(=O)C2(C)CCN2C(=O)Cc2ccc(C(C)C)cc2)cc1 (stereo unspecified) | i | i | i | i | i | i
CCOc1ccc(C(=O)NCC(=O)OCC(=O)Nc2cccc(S(=O)(=O)N3CCCC3)c2)cc1 | i | i | i | i | 48 | i
CCOC(=O)C1Nc2ccc(Br)cc2C2C=CCC12 (stereo unspecified) | i | i | i | i | i | i
COc1ccccc1NC(=O)Nc1nnc([C@H]2C[C@H](O)[C@@H](CO)O2)s1 | i | i | i | i | i | i
COc1ccc(-n2c(C)cc(/C=C3\C(=O)NN(c4ccccc4)C3=O)c2C)cc1 | i | i | i | i | i | i
COc1ccc(Br)cc1C(=O)Nc1ccc(C(=O)NCC(C)C)cc1 | i | i | i | i | i | i
O=C(CCl)Nc1ccc(N=Nc2ccccc2)cc1 | i | i | i | i | i | i
CC1=C(C(=O)N2CCOCC2)CC(CC(=O)NCCCCc2ccccc2)C(=O)N1Cc1ccc(C(C)(C)C)cc1 (stereo unspecified) | i | i | nt | i | i | i
Cc1oc(C)c2c(=O)ccc3c(c12)OC(N)=C(C#N)C3c1ccccc1 (stereo unspecified) | 48.1 | nt | i | i | i | i
c1ccc2sc(SCc3ccc(-c4nnco4)cc3)nc2c1 | 54 | i | i | i | i | i
CC(=O)C1=C(C)NC(SCC(N)=O)=C(C#N)C1c1ccco1 (stereo unspecified) | i | i | i | i | i | i
Cc1ccc(NC(=O)Cn2nnc(C(=O)NCCc3ccccc3)c2N)c(C)c1 | i | i | i | 53 | i | 55
CC(=O)c1cccc(NC(=O)C2Cc3c(-c4ccco4)ccnc3O2)c1 (stereo unspecified) | i | i | i | i | i | i
O=C(Nc1cccc(Br)c1)Oc1cccc2cccnc12 | i | i | i | i | i | i
CCc1cccc(C)c1NC(=S)NCc1ccc2c(c1)cc(C)n2C | 97 | i | i | i | i | i
Cc1ccc(Cl)cc1-c1cc(C(=O)Nc2ccc(F)cc2)[nH]n1 | i | i | i | i | i | i
SMILES | SKN-1 block | Rpn11 block | MT1-MMP act inh | DNMT1 inh | SUMO1-SIM PPI | CSN deneddyl inh
Cc1ccc(NC(=O)CSc2nc(N)cc(=O)[nH]2)cc1S(=O)(=O)N1CCCCCC1 | 52.9 | i | i | i | i | i
O=C(O)c1cccc2cccc(-c3c4ccc(=O)c(O)c-4oc4c(O)c(O)ccc34)c12 | i | i | i | 69.6 | 118.7 | i
CCCCn1c(-c2ccc(C(C)(C)C)cc2)nc2cc3[nH]c(=O)c(C(C)C)nc3cc21 | i | i | i | i | i | i
COC(=O)/C(=C\Nc1ccc(Cl)cc1Cl)NC(=O)c1ccc(OC)cc1 | i | i | i | i | 39.6 | i
O=C(NC1CCCC1)c1cnn2c(C(F)(F)F)cc(-c3ccc4c(c3)OCO4)nc12 | i | nt | i | 51 | i | i
O=C1C(Nc2ccc(O)cc2)=C/C(=N/S(=O)(=O)c2cccs2)c2ccccc21 | i | i | i | 67.3 | 52.1 | i
O=C(Cc1ccccc1)NCC(=O)OCc1cccc([N+](=O)[O-])c1 | i | i | i | i | i | 38
O=C(/C=C/Nc1ccccc1F)c1cccs1 | 85.1 | i | i | i | i | i
CC1(C)C2CC[C@]3(C)[C@H](C(=O)C=C4[C@@H]5C[C@@](C)(C(=O)O)CC[C@]5(C)CC[C@]43C)[C@@]2(C)CC[C@@H]1O[C@H]1O[C@H](C(=O)O)[C@@H](O)[C@H](O)[C@H]1O[C@@H]1O[C@H](C(=O)O)[C@@H](O)[C@H](O)[C@H]1O (stereo partly specified) | i | i | i | i | 40.9 | i
CC(CN1CCCCC1)NC(=O)c1scnc1-c1ccccc1 (stereo unspecified) | i | i | i | i | i | i
O=S(=O)(O)c1cc(O)c2cc(Nc3ccccc3)ccc2c1 | i | i | i | 98 | 77 | i
Cc1ccc(-c2ccc(CCC(=O)O)n2Cc2ccco2)cc1 | i | i | i | 57 | i | i
COC(=O)c1c[nH]c2c1-c1cc(C(=O)OCc3ccccc3)n(S(=O)(=O)c3ccc(C)cc3)c1C(=O)C2=O | i | i | i | 96 | i | i
COc1ccccc1CCNS(=O)(=O)c1cc2c3c(c1)CCN3C(=O)CC2 | i | i | i | i | i | i
O=S(=O)(c1ccc(F)c(Cl)c1)N1CCN(C/C=C/c2ccccc2)CC1 | i | i | i | i | 41 | i
Cc1cccc(C)c1NC(=O)C(c1ccc(C#N)cc1)n1c(=O)c(-c2ccccc2)nc2ccccc21 (stereo unspecified) | i | nt | i | nt | i | i
CCOC(=O)/C(=C\C=C1/Sc2cc(OCC)c(OCC)cc2N1CC)C(C)=O | i | nt | i | 93 | i | i
O=C(Nc1ccc(Cl)cn1)c1ccccc1F | 59 | i | i | i | i | i
NC(=O)C1CCN(C(=O)c2cccc3ccccc23)CC1 | i | i | i | i | i | i
Cc1nc2c(OCc3cccc(Cl)c3)cccn2c1N(C)Cc1cccs1 | i | i | nt | i | i | i
NC1=C(Br)C(=O)c2ncccc2C1=O | i | i | i | 63 | i | i
CCOC(=O)c1c(NC(=S)Nc2ccc(Cl)cc2)sc2c1CCN(C)C2 | i | nt | i | i | i | 61
Cc1ccc(N/C=C/C(=O)c2cccs2)cc1 | 41.9 | i | i | i | i | i

From PubChem
